According to ChEMBL document CHEMBL1153184, “Drug design and synthesis of a novel kappa opioid receptor agonist with an oxabicyclo[2.2.2]octane skeleton and its pharmacology” (Bioorg Med Chem Lett, 2010):
Active and inactive are the calls of the source. The rule behind the calls is not given here.

Assays:
[1] = Displacement of [3H]NTI from guinea pig forebrain delta opioid receptor; set-up: species or system Cavia porcellus
Summary of the method: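 Radioligand competition binding in duplicate on guinea-pig brain homogenate. Cerebellum was used for κ and forebrain for μ and δ. The μ tracer was [³H]DAMGO, δ was [³H]NTI and κ was [³H]U-69,593. Affinity was expressed as Ki.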

[2] = target: Kappa-type opioid receptor (Cavia porcellus, UniProt P41144); test: Displacement of [3H]U69593 from guinea pig cerebellum kappa opioid receptor; format: tissue-based
Summary of the method: (§1)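 Radioligand competition binding in duplicate on guinea-pig brain homogenate. Cerebellum was used for κ and forebrain for μ and δ. Affinity was expressed as Ki.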

Mu-type opioid receptor = Mu-type opioid receptor (Cavia porcellus, UniProt P97266); test: Displacement of [3H]DAMGO from guinea pig forebrain mu opioid receptor; summary of the method: as §1
Mus musculus [3] = test: Antinociceptive activity in sc dosed mouse assessed as inhibition of acetic acid-induced writhing response at 0.03 mg/kg in presence of 0.3 mg/kg mu opioid receptor antagonist naloxone; format: functional, organism-based
Mus musculus [4] = test: Antinociceptive activity in sc dosed mouse assessed as inhibition of acetic acid-induced writhing response at 0.03 mg/kg in presence of 20 mg/kg kappa opioid receptor antagonist nor-BNI; format: functional, organism-based
Mus musculus [5] = test: Antinociceptive activity in sc dosed mouse assessed as inhibition of acetic acid-induced writhing response; format: functional
Mus musculus [6] = test: Antinociceptive activity in sc dosed mouse assessed as inhibition of acetic acid-induced writhing response at 0.03 mg/kg in presence of 3 mg/kg delta opioid receptor antagonist NTI; format: functional, organism-based

Mu-type opioid receptor, sequence (P97266 whole entry): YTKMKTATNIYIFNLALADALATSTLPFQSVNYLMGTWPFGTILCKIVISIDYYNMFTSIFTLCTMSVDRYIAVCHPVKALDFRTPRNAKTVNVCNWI
Kappa-type opioid receptor, sequence (P41144 whole entry): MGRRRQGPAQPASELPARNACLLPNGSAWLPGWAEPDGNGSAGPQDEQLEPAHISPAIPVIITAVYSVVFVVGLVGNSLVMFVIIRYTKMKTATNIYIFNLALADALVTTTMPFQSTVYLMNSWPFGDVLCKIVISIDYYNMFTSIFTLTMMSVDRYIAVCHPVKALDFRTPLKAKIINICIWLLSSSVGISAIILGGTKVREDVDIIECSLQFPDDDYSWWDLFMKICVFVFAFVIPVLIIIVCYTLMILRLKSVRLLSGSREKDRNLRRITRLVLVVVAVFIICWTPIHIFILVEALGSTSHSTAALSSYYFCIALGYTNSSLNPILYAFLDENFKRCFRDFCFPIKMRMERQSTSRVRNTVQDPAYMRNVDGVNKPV

`O=C(Nc1ccccc1)[C@@H]1O[C@@]23CC[C@@]1(O)[C@@H]1Oc4c(O)ccc5c4[C@@]12CCN(CC1CC1)[C@@H]3C5` showed a Ki [1] of 3.23 nM, a Ki [2] of 0.152 nM and a Ki (Mu-type opioid receptor) of 0.205 nM.

With `O=C(Nc1ccccc1)[C@H]1O[C@@]23CC[C@]1(O)[C@@H]1Oc4c(O)ccc5c4[C@@]12CCN(CC1CC1)[C@@H]3C5` the Ki [1] was 2.73 nM, the Ki [2] was 0.111 nM and the Activity (Mus musculus [3]) was “Active”. The Activity (Mus musculus [4]) was “inactive”, the Activity (Mus musculus [5]) was “Dose-dependent effect” and the ED50 (Mus musculus [5]) was 6.3 µg/kg. The Activity (Mus musculus [6]) was “Active” and the Ki (Mu-type opioid receptor) was 0.212 nM.

Work on `CN(C(=O)/C=C/c1ccco1)[C@@H]1CC[C@@]2(O)[C@H]3Cc4ccc(O)c5c4[C@@]2(CCN3CC2CC2)[C@H]1O5` yielded a Ki [1] of 96.5 nM, a Ki [2] of 0.225 nM and a Ki (Mu-type opioid receptor) of 0.582 nM.

With `O=C1CC[C@@]2(O)[C@H]3Cc4ccc(O)c5c4[C@@]2(CCN3CC2CC2)[C@H]1O5` [NALTREXONE] the Ki [1] was 20.7 nM.
